Reference: ChEMBL document CHEMBL1124071, “New human renin inhibitors containing an unnatural amino acid, norstatine” (J Med Chem, 1988)

Columns and labels:
[1] = biological target: T1, Renin (Rattus norvegicus, UniProt P08424); test: Inhibitory concentration was measured against plasma renin from rat
T1 sequence (P08424 whole entry): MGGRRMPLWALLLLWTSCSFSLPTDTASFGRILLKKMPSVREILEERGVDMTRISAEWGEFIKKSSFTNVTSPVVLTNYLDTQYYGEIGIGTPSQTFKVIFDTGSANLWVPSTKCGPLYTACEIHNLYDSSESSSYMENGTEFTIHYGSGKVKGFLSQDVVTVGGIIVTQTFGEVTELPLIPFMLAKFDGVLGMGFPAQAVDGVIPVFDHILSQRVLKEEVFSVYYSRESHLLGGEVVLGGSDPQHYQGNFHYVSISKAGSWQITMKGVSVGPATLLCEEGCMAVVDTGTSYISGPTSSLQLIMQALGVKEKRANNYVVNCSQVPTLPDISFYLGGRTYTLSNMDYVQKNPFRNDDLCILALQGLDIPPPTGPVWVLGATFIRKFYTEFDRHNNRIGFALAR

[2] = biological target: T2, Renin (Homo sapiens, UniProt P00797); test: Inhibitory concentration against human renin
T2 sequence (P00797 whole entry): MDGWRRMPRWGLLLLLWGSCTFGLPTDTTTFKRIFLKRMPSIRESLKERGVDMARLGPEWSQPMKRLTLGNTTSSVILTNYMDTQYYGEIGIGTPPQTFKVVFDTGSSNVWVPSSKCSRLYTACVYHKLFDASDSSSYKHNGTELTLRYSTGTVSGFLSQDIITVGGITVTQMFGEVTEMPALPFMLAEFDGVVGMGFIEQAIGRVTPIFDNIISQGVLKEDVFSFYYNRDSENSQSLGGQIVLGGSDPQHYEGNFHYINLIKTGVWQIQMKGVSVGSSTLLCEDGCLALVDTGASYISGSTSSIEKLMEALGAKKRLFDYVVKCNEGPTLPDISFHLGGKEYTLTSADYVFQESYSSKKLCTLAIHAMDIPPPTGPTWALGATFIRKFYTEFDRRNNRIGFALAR

[3] = biological target: T2, Renin; test: Inhibitory concentration was measured against plasma renin from human; format: cell-free
Procedure, shortened: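 Human plasma containing EDTA-2Na (14 mM) and neomycin sulfate (0.3%) was mixed with 0.5 M phosphate buffer pH 7.0, Phe-Ala-Pro and inhibitor in DMSO. Incubation ran 60 min at 37 °C, then angiotensin I generated was quantified by radioimmunoassay. IC50 refers to inhibition of plasma renin activity.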

[4] = biological target: Renin (Canis familiaris); test: Inhibitory concentration was measured against plasma renin from dog

SMILES	IC50 [1] [nM]	IC50 [2] [nM]	IC50 [3] [nM]	IC50 [4] [nM]
CC(C)CC(NC(=O)C(Cc1cnc[nH]1)NC(=O)C(CC(=O)N1CCOCC1)Cc1cccc2ccccc12)C(O)CC(=O)OC(C)C (stereo not given)	> 100000	180	66	350
COC(=O)C(O)C(CC(C)C)NC(=O)C(Cc1c[nH]cn1)NC(=O)C(CC(=O)N(C)C)Cc1cccc2ccccc12 (stereo not given)	> 100000	78	25	640
COC(=O)[C@@H](O)C(CC(C)C)NC(=O)C(Cc1c[nH]cn1)NC(=O)C(CC(=O)NCCc1ccccc1)Cc1cccc2ccccc12 (single isomer, unassigned; (+))		1300		
COC(=O)[C@H](O)C(CC(C)C)NC(=O)C(Cc1cnc[nH]1)NC(=O)C(CC(=O)NCCc1ccccc1)Cc1cccc2ccccc12 (single isomer, unassigned; (+))		31	77	
COC(=O)C(O)C(CC(C)C)NC(=O)C(Cc1c[nH]cn1)NC(=O)C(CC(=O)NCCc1ccccc1)Cc1cccc2ccccc12 (stereo in doubt; 12)		> 100000		

More lines, in order of falling IC50 [2], values ahead:

IC50 [1] [nM]	IC50 [2] [nM]	IC50 [3] [nM]	IC50 [4] [nM]	SMILES
4400	130	130	1100	CC(C)CC(NC(=O)C(Cc1c[nH]cn1)NC(=O)C(CC(=O)N1CCOCC1)Cc1cccc2ccccc12)C(O)C(=O)NC(C)C (stereo not given)
> 100000	78	90	2100	COC(=O)C(O)C(CC(C)C)NC(=O)C(Cc1c[nH]cn1)NC(=O)C(CC(=O)NCCc1ccccc1)Cc1cccc2ccccc12 (stereo in doubt)
